From paper PMC5299595 (Fitoterapia, 2016)
Entries after “also recorded” stand apart in the source; their conditions may differ. Where a name gives a salt, the structure may show the parent alone. Read-outs that look alike come from different tables or passages of the source.

Legend:
nicAchRs = assay: [3H]-epibatidine competition binding in rat cortical membranes; conditions: read-out: Ki, [3H]-epibatidine binding
α4β2-nicAchR [1] = biological target: α4β2-nicAchR (Rattus norvegicus, UniProt P09483+P12390); assay: [3H]-cytisine competition binding in rat cortical membranes; conditions: read-out: Ki, [3H]-cytisine binding (α4β2-nicAchR)
α7-nicAchR [2] = biological target: α7-nicAchR (Rattus norvegicus, UniProt Q05941); assay: [3H]-MLA competition binding in rat hippocampal membranes; conditions: read-out: Ki, [3H]-MLA binding (α7-nicAchR)
DAT [3] = biological target: T1, DAT (Rattus norvegicus, UniProt P23977); assay: [3H]-GBR12935 competition binding in rat striatal membranes; conditions: read-out: Ki, [3H]-GBR12935 binding
Summary of the method: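 Striatal tissue homogenised in 120 mM NaCl/50 mM Tris-HCl (pH 7.4), spun at 25,000 × g for 20 min at 4°C, then washed thrice in the same buffer plus 0.01% FBS. Membranes (1 mg/ml final) preincubated 15 min with test compound (final 1.0 mM – 0.1 nM; DMSO <0.1%). 1 nM [3H]-GBR12935 then added for 1 h at room temperature. GF/B filtration and scintillation counting; non-specific binding defined with 10 μM GBR12909.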

[4] = system: nicAchRs in SH-SY5Y cells; assay: 45Ca2+ entry in SH-SY5Y cells; format: cell-based, human
DAT [5] = biological target: T1, DAT; assay: DAT-mediated [3H]-DA uptake in rat striatal synaptosomes; format: biochemical; conditions: read-out: IC50, DAT-mediated [3H]-DA uptake
Summary of the method: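 Striata from CO2-anaesthetised adult male Sprague-Dawley rats (200–250 g) homogenised in pH 7.4 HEPES uptake buffer (100 μM pargyline, 0.32 M sucrose). Synaptosomes taken as the 16,000 × g pellet after a 1,000 × g spin. Test compound (final 1 mM – 0.1 nM; DMSO ≤1.0%) preincubated 10 min at 37°C. [3H]-DA (15–30 nM final) uptake for 5 min at 37°C, stopped on ice, GF/C filtration, scintillation counting. Non-specific uptake defined with 10 μM GBR-12909.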

[6] = DPPH free radical scavenging assay; conditions: read-out: EC50, DPPH free radical scavenging; DPPH 300 μM, 5 minutes
[7] = system: rat striatal slices preloaded with [3H]-DA; assay: Fractional [3H] release from [3H]-DA preloaded superfused rat striatal slices; format: cell-based
Summary of the method: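 Rat coronal striatal slices (500 μm, 6–8 mg) equilibrated 30 min at 34°C in oxygenated Krebs' buffer (pH 7.4), then preloaded with 0.1 μM [3H]-DA for 30 min. Superfused at 34°C, 1 ml/min, with buffer containing 10 μM pargyline and 10 μM nomifensine. Two 4-min basal samples taken after 60 min. Test compound (10, 100 or 1000 μM) then perfused per chamber, or 100 μM given after 20 min of 10 μM MEC or vehicle. Compared with vehicle-treated slices by Bonferroni post-hoc test; n = 4–10 rats.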

DAT [8] = biological target: T1, DAT; format: in vivo
Summary of the method: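 High-speed chronoamperometry with Nafion-coated carbon fibre microelectrodes in the dorsal striatum of isoflurane-anaesthetised rats. Clearance of locally applied exogenous DA used to gauge DAT function, and test compound also applied locally in the striatum.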

α4β2- and α7-nicAchRs [9] = conditions: α7 vs α4β2, based on comparison of Ki's
[10] = PubChem data; cited from earlier work
cats = conditions: intravenous; cited from earlier work
rabbits = conditions: intravenous; cited from earlier work
mice = conditions: cited from earlier work
α4β2- and α7-nicAchRs [11] = conditions: previously reported, ref Littleton et al. (2005) [15], cited from earlier work
[12] = system: rat striatal slices preloaded with [3H]-DA; conditions: cited from earlier work
α4β2-nicAchR [13] = conditions: read-out: Ki α4β2-nicAchR, cited from earlier work
α7-nicAchR [14] = conditions: read-out: Ki α7-nicAchR, cited from earlier work
DAT [15] = biological target: T1, DAT; conditions: cited from earlier work

Question: Which results are given for CN1CCCC2C(c3ccccc3)C(C3=NCCCC3)C(c3ccccc3)CC21 (stereo not drawn) [Lobinaline, lobinaline]?
Answer: Ki (nicAchRs): 16.2 µM; Ki (α4β2-nicAchR [1]): 1.07 µM; Ki (α7-nicAchR [2]): 67.5 µM; Ki (DAT [3]): 2.54 µM; 45Ca2+ entry, increase above basal ([4]; 1 mM): 41.6%; 45Ca2+ entry, increase above basal ([4]; 1 mM concomitantly with NIC 10 μM): 115.7%; Effect of MEC on compound-induced 45Ca2+ entry ([4]; 1 mM with MEC 1 μM): completely abolished; IC50 (DAT [5]): 12 µM; EC50 [6]: 18 µM; Fractional [3H] release vs vehicle ([7]; 10 μM): not significantly increased; Fractional [3H] release vs vehicle after MEC pretreatment ([7]; 100 μM after 10 μM MEC pretreatment for 20 minutes): not significantly different; also recorded: no significant difference; Fractional [3H] release, greater than vehicle ([7]; 100 μM, 8 minutes after treatment, MEC experiment set): 160%; Maximum fractional [3H] release, greater than vehicle treated ([7]; 100 μM, maximum 12 minutes post-treatment, concentration-response studies): 186%; Maximum fractional [3H] release, greater than vehicle treated controls ([7]; 100 μM, maximum 16 minutes after treatment, MEC experiment set): 262%; Maximum fractional [3H] release, greater than vehicle treated ([7]; 1000 μM, maximum 8 minutes post-treatment): 494%; Time after ejection at which effects on DA clearance are no longer significant (DAT [8]; local application in striatum): 3 to 5 min; Direct effect on electrochemical DA signal when locally applied alone (DAT [8]; locally applied from a micropipette, n = 10, data not shown): no direct effects; NicAchR Selectivity (-fold difference) (α4β2- and α7-nicAchRs [9]): 63 -fold; hydrogen bond acceptors [10]: 2; hydrogen bond donors [10]: 0; molar fractivity [10]: 82.47; Effect on blood pressure (cats): lower blood pressure; Effect on respiration (cats): unaffected; Effect on blood pressure (rabbits): lower blood pressure; Effect on respiration (rabbits): unaffected; minimal lethal dose (mice; subcutaneous administration in mice): 800 mg/kg

Question: For CN1[C@@H](CC(=O)c2ccccc2)CCC[C@H]1C[C@H](O)c1ccccc1 [Lobeline, (−)-lobeline hydrochloride], which EC50 [6] is on record?
Answer: 229 µM

Question: What about the “NicAchR Selectivity (-fold difference)” value (α4β2- and α7-nicAchRs [9]) of the same compound?
Answer: 1565 -fold

Question: What about the DDR value (α4β2- and α7-nicAchRs [11]) of the same compound?
Answer: 6.27 ^6

Question: What about the DDR value (α4β2- and α7-nicAchRs [11]; listed as lobeline) of the same compound?
Answer: 6.27

Question: What about the “MEC sensitivity of evoked fractional [3H] release” value [12] of the same compound?
Answer: MEC-insensitive

Question: And the Ki (α4β2-nicAchR [13]; ref Hojahmat et al. (2010))?
Answer: 0.004 µM

Question: And the Ki (α7-nicAchR [14]; ref Hojahmat et al. (2010))?
Answer: 6.26 µM

Question: And the IC50 (DAT [15]; read-out: IC50, DAT inhibition)?
Answer: 28.2 to 80 µM

Question: And the minimal lethal dose (mice; mouse, in vivo, sc)?
Answer: 300 mg/kg

Question: For c1cncc([C@@H]2CCCCN2)c1 [anabasine], which DDR value (α4β2- and α7-nicAchRs [11]) is on record?
Answer: 4.16

Question: And the Ki (α4β2-nicAchR [13])?
Answer: 0.065 µM

Question: And the Ki (α7-nicAchR [14])?
Answer: 0.058 µM

Question: For CNC1(C)C2CCC(C2)C1(C)C (stereo not drawn) [MEC, mecamylamine (MEC) hydrochloride], which “Effect on 45Ca2+ entry” value ([4]; 1 μM alone) is on record?
Answer: unaffected; also recorded: did not affect

Question: Which “45Ca2+ entry, increase above basal” value ([4]; 10 μM, LCaq experiments (Fig. 1A)) does the source give for CN1CCC[C@H]1c1cccnc1 [Nicotine, (−)-nicotine] here?
Answer: 374.4%

Question: And the “45Ca2+ entry, increase above basal” value ([4]; 10 μM, lobinaline experiments (Fig. 6A))?
Answer: 196.6%

Question: What about the “NicAchR Selectivity (-fold difference)” value (α4β2- and α7-nicAchRs [9]) of the same compound?
Answer: 1508 -fold

Question: What about the DDR value (α4β2- and α7-nicAchRs [11]) of the same compound?
Answer: 13.00 ^6

Question: And the DDR value (α4β2- and α7-nicAchRs [11]; listed as nicotine)?
Answer: 13.00

Question: And the Ki (α4β2-nicAchR [13]; ref Rueter et al. (2006))?
Answer: 0.00096 µM

Question: And the Ki (α7-nicAchR [14]; ref Rueter et al. (2006))?
Answer: 1.45 µM

Question: What about the “Activity at the DAT” value (DAT [15]; rat striatal synaptosomes) of the same compound?
Answer: inactive

Question: For O=c1c(O)c(-c2ccc(O)c(O)c2)oc2cc(O)cc(O)c12 [Quercetin], which EC50 [6] is on record?
Answer: 11.2 µM
